Assay results taken from ChEMBL document CHEMBL5674869, “The Histone Methyltransferase Inhibitor A-366 Uncovers a Role for G9a/GLP in the Epigenetics of Leukemia” (PLoS One, 2015).
The source made the active and inactive calls. The rule behind the calls is not given here.

Tests used:
HT-1080 = experiment: Antiproliferative activity against human HT-1080 cells after 5 days by Cell-Titer-Glo assay; type: functional, cell-based; settings: HT-1080, 120 h
In short: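 ATCC tumor lines were grown in their recommended media with 10% FBS and STR-authenticated. Cells were exposed to compound for the stated number of days. Viable cells were read by CellTiter-Glo endpoint. Inhibition was the ratio of treated to untreated wells, with cell-free wells set as 100% inhibition. The EC50 was taken from the dose response.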

MCF7 [1] = experiment: Antiproliferative activity against human MCF7 cells assessed as inhibition of colony formation at 10 uM after 14 days by crystal violet staining based clonogenic assay; type: functional, cell-based; settings: time 14.0 day
In short: (§1)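 Clonogenic assay: 500 live cells per well were seeded into six-well plates in drug-free medium. Compound diluted in culture medium was added 24 h later. Cells were cultured at 37°C, then fixed and stained with 0.2% crystal violet. Colonies were counted on an automated colony counter.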

MDA-MB-231 = experiment: Antiproliferative activity against human MDA-MB-231 cells assessed as effect on colony formation at 0.1 to 10 uM after 14 days by crystal violet staining based clonogenic assay; type: functional, cell-based; settings: dose 0.1-10 µM, time 14.0 day; in short: as §1
[2] = target: T1, Histone-lysine N-methyltransferase EHMT2 (Homo sapiens) (UniProt Q96KQ7); experiment: Inhibition of G9a in human PC-3 cells assessed as effect on H3k9me3 levels at 0.3 to 3 uM after 72 hrs by Western blot analysis; type: cell-based; settings: dose 0.3-3 µM
T1 sequence (whole entry): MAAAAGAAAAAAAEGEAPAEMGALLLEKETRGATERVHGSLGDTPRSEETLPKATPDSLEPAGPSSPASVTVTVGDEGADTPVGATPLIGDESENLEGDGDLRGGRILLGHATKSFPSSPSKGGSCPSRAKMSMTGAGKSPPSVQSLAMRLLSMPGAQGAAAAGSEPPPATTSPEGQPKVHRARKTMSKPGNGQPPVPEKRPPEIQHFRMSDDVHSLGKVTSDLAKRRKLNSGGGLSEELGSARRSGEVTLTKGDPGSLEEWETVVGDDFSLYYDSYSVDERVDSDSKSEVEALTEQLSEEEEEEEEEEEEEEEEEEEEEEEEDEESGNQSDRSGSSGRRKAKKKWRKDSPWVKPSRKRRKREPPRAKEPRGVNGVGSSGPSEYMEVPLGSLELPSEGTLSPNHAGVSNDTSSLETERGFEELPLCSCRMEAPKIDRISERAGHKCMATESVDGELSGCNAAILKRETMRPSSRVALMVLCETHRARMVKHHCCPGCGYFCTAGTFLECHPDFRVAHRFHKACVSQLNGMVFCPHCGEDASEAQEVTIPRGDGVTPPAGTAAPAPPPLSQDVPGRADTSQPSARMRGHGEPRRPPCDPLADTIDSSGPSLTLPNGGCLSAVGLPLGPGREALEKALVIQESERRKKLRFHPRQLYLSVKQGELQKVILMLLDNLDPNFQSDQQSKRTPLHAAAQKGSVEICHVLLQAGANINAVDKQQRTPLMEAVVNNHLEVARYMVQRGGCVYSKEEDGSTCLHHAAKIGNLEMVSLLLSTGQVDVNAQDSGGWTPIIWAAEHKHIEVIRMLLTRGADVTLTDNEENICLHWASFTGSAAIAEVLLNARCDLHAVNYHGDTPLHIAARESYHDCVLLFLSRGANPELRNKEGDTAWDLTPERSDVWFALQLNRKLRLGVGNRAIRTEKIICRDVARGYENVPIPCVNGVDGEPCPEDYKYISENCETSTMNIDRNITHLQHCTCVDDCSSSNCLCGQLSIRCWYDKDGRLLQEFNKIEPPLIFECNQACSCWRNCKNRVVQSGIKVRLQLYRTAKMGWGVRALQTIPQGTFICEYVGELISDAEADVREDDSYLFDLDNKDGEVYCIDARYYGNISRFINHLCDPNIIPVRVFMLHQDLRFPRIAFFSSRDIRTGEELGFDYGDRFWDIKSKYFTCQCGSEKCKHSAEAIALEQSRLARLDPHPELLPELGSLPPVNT
In short: (§2)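 PC-3 prostate cells incubated with DMSO, 0.3 or 3 μM compound for 72 h. Lysates probed by western blot with antibodies to H3K9me2, H3K4me2, H3K4me3, H3K9me3, H4K20me1, H4K20me3, H3K36me2 and H3K27me3.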

[3] = target: T1, Histone-lysine N-methyltransferase EHMT2 (Homo sapiens); experiment: Inhibition of G9a in human PC-3 cells assessed as effect on H3k36me2 levels at 0.3 to 3 uM after 72 hrs by Western blot analysis; type: cell-based; settings: dose 0.3-3 µM; in short: as §2
MV4-11 = experiment: Induction of cell morphology change in human MV4-11 cells assessed as increase in cytoplasm-nucleus ratio and nuclear lobulation at 5 uM after 10 days by Wright- Geimsa staining analysis; type: functional, cell-based; settings: time 10.0 day
In short: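 MV4;11 cells exposed to DMSO or 5 μM compound for 10 days, then stained with a Wright-Giemsa kit. Morphology was examined for cytoplasm:nucleus ratio and nuclear lobulation.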

[4] = target: T1, Histone-lysine N-methyltransferase EHMT2 (Homo sapiens); experiment: Inhibition of G9a in human PC-3 cells assessed as effect on H4k20me3 levels at 0.3 to 3 uM after 72 hrs by Western blot analysis; type: cell-based; settings: dose 0.3-3 µM; in short: as §2
[5] = target: T1, Histone-lysine N-methyltransferase EHMT2 (Homo sapiens); experiment: Inhibition of G9a in human MV4-11 cells assessed as increase in cell differentiation marker CD11b for 14 days by flow cytometry; settings: time 14.0 day
[6] = target: T1, Histone-lysine N-methyltransferase EHMT2 (Homo sapiens); experiment: Inhibition of G9a in human PC-3 cells assessed as effect on H3k4me2 levels at 0.3 to 3 uM after 72 hrs by Western blot analysis; type: cell-based; settings: dose 0.3-3 µM; in short: as §2
Mus musculus [7] = experiment: Decrease in H3K9me2 level in SCID/beige mouse tumor xenografted with human MV4-11 cells at 30 mg/kg/day via osmotic-mini pump for 7 days by alphaLisa assay; type: functional, organism-based; settings: Neoplasm, time 7.0 day
In short: (§3)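 Female SCID-beige mice, 6–8 weeks old, received 5 x 10^6 MV4;11 cells in 50% Matrigel subcutaneously in the flank. At about 200 mm3, compound was given at 30 mg/kg/day by osmotic mini-pump in 98% PEG-400/2% Tween-80. In the PK/PD arm, tumors were harvested at the stated day and H3K9me2 was measured by AlphaLISA relative to vehicle.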

Mus musculus [8] = experiment: Decrease in H3K9me2 level in SCID/beige mouse tumor xenografted with human MV4-11 cells at 30 mg/kg/day via osmotic-mini pump for 14 days by alphaLisa assay; type: functional, organism-based; settings: Neoplasm, time 14.0 day; in short: as §3
[9] = Drug level in SCID/beige mouse tumor xenografted with human MV4-11 cells at 30 mg/kg/day via osmotic-mini pump; type: ADME, organism-based, Neoplasm; settings: in vivo
In short: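 Tumor-bearing SCID-beige female mice (6–8 wk) with subcutaneous flank MV4;11 xenografts (5 x 10^6 cells in 50% Matrigel, grown to ~200 mm3). Compound given by osmotic mini-pump at 30 mg/kg/day in 98% PEG-400/2% Tween-80. Separate PK/PD arm sacrificed after 2, 7 and 14 days of treatment; plasma and tissues collected and analyzed for drug levels.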

[10] = target: T1, Histone-lysine N-methyltransferase EHMT2 (Homo sapiens); experiment: Inhibition of G9a in human PC-3 cells assessed as effect on H3k27me3 levels at 0.3 to 3 uM after 72 hrs by Western blot analysis; type: cell-based; settings: dose 0.3-3 µM; in short: as §2
MCF7 [11] = experiment: Antiproliferative activity against human MCF7 cells assessed as effect on colony formation at 0.1 to 10 uM after 14 days by crystal violet staining based clonogenic assay; type: functional, cell-based; settings: dose 0.1-10 µM, time 14.0 day; in short: as §1

| SMILES | EC50 (HT-1080) [nM] | Activity (MCF7 [1]) | Activity (MDA-MB-231) | inhibition [2] | inhibition [3] | Activity (MV4-11) | inhibition [4] | inhibition [5] | inhibition [6] | inhibition (Mus musculus [7]) | inhibition (Mus musculus [8]) | Drug uptake [9] | inhibition [10] | Activity (MCF7 [11]) |
| --- | --- | --- | --- | --- | --- | --- | --- | --- | --- | --- | --- | --- | --- | --- |
| COc1cc2c(NC3CCN(C(C)C)CC3)nc(C3CCCCC3)nc2cc1OCCCN1CCCC1 | 500 | Active | – | – | – | – | – | – | – | – | – | – | – | – |
| COc1cc2c(cc1OCCCN1CCCC1)N=C(N)C21CCC1 | – | – | inactive | inactive | inactive | Active | inactive | Active | inactive | Active | Active | Active | inactive | inactive |
